Converted amounts (≈) assume the structure as drawn.
Tests used:
Format in all cases: functional
Staphylococcus aureus [1] = assay: Antibacterial activity against kanamycin-resistant Staphylococcus aureus AH346 (SCV-18) harboring -1 frameshift mutation at nucleotide 238 in rplF gene after 18 to 24 hrs by Etest strip assay
Method in brief: (§1)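 SCVs of a Rifr 8325-4 derivative were selected on LA with KAN at 8, 16 or 24 μg/ml for 48 h at 37°C. They were purified at the same KAN level and screened on LA plus FA 1 μg/ml.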

Staphylococcus aureus [2] = assay: Antibacterial activity against kanamycin-resistant and fusidic acid-susceptible Staphylococcus aureus AH296 harboring Gly664Ala mutation in fusA gene after 18 to 24 hrs by Etest strip assay
Method in brief: (§2)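 Etest MIC: a single colony was suspended in 0.9% NaCl to 0.5 McFarland and swabbed over Mueller-Hinton agar. The strip was applied and plates were incubated at 37°C for 18 to 24 h until an SCV lawn grew.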

Staphylococcus aureus [3] = assay: Antibacterial activity against kanamycin-resistant and fusidic acid-susceptible Staphylococcus aureus AH288 harboring Gly617Asp mutation in fusA gene after 18 to 24 hrs by Etest strip assay; method in brief: as §2
Staphylococcus aureus [4] = assay: Antibacterial activity against kanamycin-resistant Staphylococcus aureus AH332 (SCV-4) harboring Ala655Glu mutation in fusA gene after 18 to 24 hrs by Etest strip assay; method in brief: as §1
Staphylococcus aureus [5] = assay: Antibacterial activity against kanamycin-resistant Staphylococcus aureus AH347 (SCV-19) harboring Arg659Ser mutation in fusA gene after 18 to 24 hrs by Etest strip assay; method in brief: as §1
Staphylococcus aureus [6] = assay: Antibacterial activity against kanamycin-resistant Staphylococcus aureus AH358 (SCV-30) harboring -1 frameshift mutation at nucleotide 423 in rplF gene after 18 to 24 hrs by Etest strip assay; method in brief: as §1
Staphylococcus aureus [7] = assay: Antibacterial activity against kanamycin-resistant Staphylococcus aureus AH366 (SCV-38) harboring Pro114His mutation in fusA gene after 18 to 24 hrs by Etest strip assay; method in brief: as §1
Staphylococcus aureus [8] = assay: Antibacterial activity against kanamycin-resistant Staphylococcus aureus AH364 (SCV-36) harboring Asp434Asn mutation in fusA gene after 18 to 24 hrs by Etest strip assay; method in brief: as §1
Staphylococcus aureus [9] = assay: Antibacterial activity against kanamycin-resistant and fusidic acid-susceptible Staphylococcus aureus AH292 harboring Gly664Val mutation in fusA gene after 18 to 24 hrs by Etest strip assay; method in brief: as §2
Staphylococcus aureus [10] = assay: Antibacterial activity against kanamycin-resistant Staphylococcus aureus AH369 (SCV-41) harboring Gln115Leu mutation in fusA gene after 18 to 24 hrs by Etest strip assay; method in brief: as §1
Staphylococcus aureus [11] = assay: Antibacterial activity against fusidic acid-resistant Staphylococcus aureus AH198 harboring Gly452Ser mutation in fusA gene after 18 to 24 hrs by Etest strip assay
Method in brief: (§3)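 Mutants of lab strain 8325-4 were selected on LA with FA 2 μg/ml for 48 h at 37°C and purified on selective medium. For the MIC, one colony was suspended in 0.9% NaCl to 0.5 McFarland and swabbed onto Mueller-Hinton agar. An Etest strip was applied and plates were incubated at 37°C for 18–24 h until the lawn was evident.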

Staphylococcus aureus [12] = assay: Antibacterial activity against fusidic acid-resistant Staphylococcus aureus AH206 harboring Arg464Ser mutation in fusA gene after 18 to 24 hrs by Etest strip assay; method in brief: as §3
Staphylococcus aureus [13] = assay: Antibacterial activity against kanamycin-resistant Staphylococcus aureus AH351 (SCV-23) harboring -4 frameshift mutation at nucleotide 45-48 in rplF gene after 18 to 24 hrs by Etest strip assay; method in brief: as §1
Staphylococcus aureus [14] = assay: Antibacterial activity against kanamycin-resistant Staphylococcus aureus AH333 (SCV-5) harboring TAA stop codon at nucleotide 249 in rplF but gene after 18 to 24 hrs by Etest strip assay; method in brief: as §1
Staphylococcus aureus [15] = assay: Antibacterial activity against kanamycin-resistant Staphylococcus aureus AH390 (SCV-62) harboring +1 frameshift mutation at nucleotide 84 in rplF gene after 18 to 24 hrs by Etest strip assay; method in brief: as §1
Staphylococcus aureus [16] = assay: Antibacterial activity against kanamycin-resistant Staphylococcus aureus AH367 (SCV-39) harboring Gly664Ser mutation in fusA gene after 18 to 24 hrs by Etest strip assay; method in brief: as §1
Staphylococcus aureus [17] = assay: Antibacterial activity against kanamycin-resistant Staphylococcus aureus AH384 (SCV-56) harboring -1 frameshift mutation at nucleotide 221 in rplF gene after 18 to 24 hrs by Etest strip assay; method in brief: as §1
Staphylococcus aureus [18] = assay: Antibacterial activity against kanamycin-resistant and fusidic acid-susceptible wild type Staphylococcus aureus 8325-4 […] after 18 to 24 hrs by Etest strip assay; method in brief: as §2
Staphylococcus aureus [19] = assay: Antibacterial activity against kanamycin-resistant and fusidic acid-susceptible Staphylococcus aureus AH298 harboring Gly664Val mutation in fusA gene after 18 to 24 hrs by Etest strip assay; method in brief: as §2
Staphylococcus aureus [20] = assay: Antibacterial activity against kanamycin-resistant and fusidic acid-susceptible Staphylococcus aureus AH421 harboring Pro404Arg mutation in fusA gene after 18 to 24 hrs by Etest strip assay; method in brief: as §2
Staphylococcus aureus [21] = assay: Antibacterial activity against kanamycin-resistant Staphylococcus aureus AH340 (SCV-12) harboring Gly617Asp mutation in fusA gene after 18 to 24 hrs by Etest strip assay; method in brief: as §1
Staphylococcus aureus [22] = assay: Antibacterial activity against fusidic acid-resistant Staphylococcus aureus AH197 harboring Leu456Phe mutation in fusA gene after 18 to 24 hrs by Etest strip assay; method in brief: as §3
Staphylococcus aureus [23] = assay: Antibacterial activity against kanamycin-resistant Staphylococcus aureus AH334 (SCV-6) harboring Thr436Ile mutation in fusA gene after 18 to 24 hrs by Etest strip assay; method in brief: as §1
Staphylococcus aureus [24] = assay: Antibacterial activity against kanamycin-resistant Staphylococcus aureus AH383 (SCV-55) harboring TAA stop codon at nucleotide 139 in rplF gene after 18 to 24 hrs by Etest strip assay; method in brief: as §1
Staphylococcus aureus [25] = assay: Antibacterial activity against kanamycin-susceptible wild type Staphylococcus aureus AH001 after 18 to 24 hrs by Etest strip assay
Method in brief: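 The inoculum was a single colony suspended in 0.9% NaCl to 0.5 McFarland and swabbed over a Mueller-Hinton agar plate. An Etest gradient strip was then applied, and the plate was incubated at 37°C for 18 to 24 h until lawn growth was evident. MIC was read from the strip following the manufacturer's instructions.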

Staphylococcus aureus [26] = assay: Antibacterial activity against kanamycin-resistant Staphylococcus aureus AH379 (SCV-51) harboring TAA stop codon at nucleotide 418 in rplF but gene after 18 to 24 hrs by Etest strip assay; method in brief: as §1
Staphylococcus aureus [27] = assay: Antibacterial activity against kanamycin-resistant Staphylococcus aureus AH374 (SCV-46) harboring -5 frameshift mutation at nucleotide 236-240 in rplF gene after 18 to 24 hrs by Etest strip assay; method in brief: as §1
Staphylococcus aureus [28] = assay: Antibacterial activity against fusidic acid-resistant Staphylococcus aureus AH204 harboring deletion of nucleotide 203-231 in rplF gene after 18 to 24 hrs by Etest strip assay; method in brief: as §3
Staphylococcus aureus [29] = assay: Antibacterial activity against fusidic acid-resistant Staphylococcus aureus AH188 harboring Gly664Ser mutation in fusA gene after 18 to 24 hrs by Etest strip assay; method in brief: as §3
Staphylococcus aureus [30] = assay: Antibacterial activity against kanamycin-resistant Staphylococcus aureus AH370 (SCV-42) harboring TAA stop codon at nucleotide 229 in rplF gene after 18 to 24 hrs by Etest strip assay; method in brief: as §1
Staphylococcus aureus [31] = assay: Antibacterial activity against kanamycin-resistant Staphylococcus aureus AH360 (SCV-32) harboring ATA start codon at nucleotide 3 in rplF gene after 18 to 24 hrs by Etest strip assay; method in brief: as §1

Structure (SMILES)	MIC (Staphylococcus aureus [1]) [µg/mL]	MIC (Staphylococcus aureus [2]) [µg/mL]	MIC (Staphylococcus aureus [3]) [µg/mL]	MIC (Staphylococcus aureus [4]) [µg/mL]	MIC (Staphylococcus aureus [5]) [µg/mL]	MIC (Staphylococcus aureus [6]) [µg/mL]	MIC (Staphylococcus aureus [7]) [µg/mL]	MIC (Staphylococcus aureus [8]) [µg/mL]	MIC (Staphylococcus aureus [9]) [µg/mL]	MIC (Staphylococcus aureus [10]) [µg/mL]	MIC (Staphylococcus aureus [11]) [µg/mL]	MIC (Staphylococcus aureus [12]) [µg/mL]	MIC (Staphylococcus aureus [13]) [µg/mL]	MIC (Staphylococcus aureus [14]) [µg/mL]	MIC (Staphylococcus aureus [15]) [µg/mL]	MIC (Staphylococcus aureus [16]) [µg/mL]	MIC (Staphylococcus aureus [17]) [µg/mL]	MIC (Staphylococcus aureus [18]) [µg/mL]	MIC (Staphylococcus aureus [19]) [µg/mL]	MIC (Staphylococcus aureus [20]) [µg/mL]	other results
NC[C@H]1O[C@H](O[C@H]2[C@H](O)[C@@H](O[C@H]3O[C@H](CO)[C@@H](O)[C@H](N)[C@H]3O)[C@H](N)C[C@@H]2N)[C@H](O)[C@@H](O)[C@@H]1O [KANAMYCIN]	8	16 (≈ 33 µM)	16 (≈ 33 µM)	12 (≈ 24.8 µM)	12 (≈ 24.8 µM)	48	12 (≈ 24.8 µM)	8 (≈ 16.5 µM)	32 (≈ 66 µM)	6 (≈ 12.4 µM)	4 (≈ 8.26 µM)	6 (≈ 12.4 µM)	64	8 (≈ 16.5 µM)	256	12 (≈ 24.8 µM)	128	2 (≈ 4.13 µM)	32 (≈ 66 µM)	8 (≈ 16.5 µM)	MIC (Staphylococcus aureus [21]): 12 µg/mL (≈ 24.8 µM); MIC (Staphylococcus aureus [22]): 6 µg/mL (≈ 12.4 µM); MIC (Staphylococcus aureus [23]): 128 µg/mL (≈ 264 µM); MIC (Staphylococcus aureus [24]): 96 µg/mL (≈ 198 µM); MIC (Staphylococcus aureus [25]): 1.5 µg/mL (≈ 3.1 µM); MIC (Staphylococcus aureus [26]): 12 µg/mL (≈ 24.8 µM); MIC (Staphylococcus aureus [27]): 32 µg/mL; MIC (Staphylococcus aureus [28]): 8 µg/mL (≈ 16.5 µM); MIC (Staphylococcus aureus [29]): 24 µg/mL (≈ 49.5 µM); MIC (Staphylococcus aureus [30]): 8 µg/mL (≈ 16.5 µM); MIC (Staphylococcus aureus [31]): 96 µg/mL (≈ 198 µM)
CN[C@@H]1[C@H](O[C@H]2[C@H](O[C@H]3[C@H](O)[C@@H](O)[C@H](N=C(N)N)[C@@H](O)[C@@H]3N=C(N)N)O[C@@H](C)[C@]2(O)C=O)O[C@@H](CO)[C@H](O)[C@H]1O [STREPTOMYCIN]	24	8 (≈ 13.8 µM)	32 (≈ 55 µM)	12 (≈ 20.6 µM)	32 (≈ 55 µM)	64	24 (≈ 41.3 µM)	24 (≈ 41.3 µM)	16 (≈ 27.5 µM)	12 (≈ 20.6 µM)	6 (≈ 10.3 µM)	8 (≈ 13.8 µM)	256	24 (≈ 41.3 µM)	64	16 (≈ 27.5 µM)	256	6 (≈ 10.3 µM)	6 (≈ 10.3 µM)	12 (≈ 20.6 µM)	MIC (Staphylococcus aureus [21]): 24 µg/mL (≈ 41.3 µM); MIC (Staphylococcus aureus [22]): 8 µg/mL (≈ 13.8 µM); MIC (Staphylococcus aureus [23]): 192 µg/mL (≈ 330 µM); MIC (Staphylococcus aureus [24]): 192 µg/mL (≈ 330 µM); MIC (Staphylococcus aureus [25]): 3 µg/mL (≈ 5.16 µM); MIC (Staphylococcus aureus [26]): 16 µg/mL (≈ 27.5 µM); MIC (Staphylococcus aureus [27]): 96 µg/mL; MIC (Staphylococcus aureus [28]): 24 µg/mL (≈ 41.3 µM); MIC (Staphylococcus aureus [29]): 16 µg/mL (≈ 27.5 µM); MIC (Staphylococcus aureus [30]): 24 µg/mL (≈ 41.3 µM); MIC (Staphylococcus aureus [31]): 192 µg/mL (≈ 330 µM)

— ChEMBL document CHEMBL1151442, “Genetic and phenotypic identification of fusidic acid-resistant mutants with the small-colony-variant phenotype in Staphylococcus aureus” (2007)
